Source: paper PMC3983399 (Journal of Medicinal Chemistry, 2014)
Each block holds one compound with its values, some of them ahead of it.

How the values were obtained:
M14 melanoma cell line = test: CellTiter-Glo viability assay, M14 cells; type: cell-based
In short: (§1)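 Cells plated at 1250/well in serum-free medium (F12 for CHO-K1 and A549, DMEM for M14). Compounds given as 10-point 1:3 dilution series starting at 300 µM before addition, with gefitinib as assay control. Incubated 72 h at 37 °C, 5% CO2. CellTiter-Glo added, 15 min at room temperature, luminescence read. Normalized to media-only (0%) and 1% DMSO-treated cells (100%). Percent inhibition is the mean of three experiments ± SD.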

[1] = tested on: A549 nonsmall cell lung cancer cell line; test: CellTiter-Glo viability assay, A549 cells; type: cell-based; conditions: Homo sapiens, A549, read-out: Inhibition % @ 100 μM A549
In short: as §1

M14 cells = test: ApoTox-Glo triplex assay; type: cell-based; conditions: for cytotoxicity response / effect on cell viability (live cell protease): early time point (4 h); for time of caspase activity spike: time points 4, 24, 48, 72 h
In short: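 M14 #5 cells, 1250/well in serum-free DMEM, preincubated 4 h at 37 °C, 5% CO2. Compounds (1:3 serial dilutions) incubated 4, 24, 48 and 72 h alongside ionomycin, terfenadine and panobinostat controls. Viability/cytotoxicity reagent (400 µM GF-AFC, 400 µM bis-AAF-R110 in reagent) 30 min at 37 °C; fluorescence Ex400/Em505 (live-cell protease) and Ex485/Em520 (dead-cell protease). Then Caspase-Glo 3/7, 30 min at room temperature, luminescence.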

HDAC2 = HDAC2 (Homo sapiens, UniProt Q92769); test: HDAC inhibition, HDAC2; type: biochemical; conditions: up to 100 μM, data not shown
Sequence of HDAC2 (Q92769 whole entry): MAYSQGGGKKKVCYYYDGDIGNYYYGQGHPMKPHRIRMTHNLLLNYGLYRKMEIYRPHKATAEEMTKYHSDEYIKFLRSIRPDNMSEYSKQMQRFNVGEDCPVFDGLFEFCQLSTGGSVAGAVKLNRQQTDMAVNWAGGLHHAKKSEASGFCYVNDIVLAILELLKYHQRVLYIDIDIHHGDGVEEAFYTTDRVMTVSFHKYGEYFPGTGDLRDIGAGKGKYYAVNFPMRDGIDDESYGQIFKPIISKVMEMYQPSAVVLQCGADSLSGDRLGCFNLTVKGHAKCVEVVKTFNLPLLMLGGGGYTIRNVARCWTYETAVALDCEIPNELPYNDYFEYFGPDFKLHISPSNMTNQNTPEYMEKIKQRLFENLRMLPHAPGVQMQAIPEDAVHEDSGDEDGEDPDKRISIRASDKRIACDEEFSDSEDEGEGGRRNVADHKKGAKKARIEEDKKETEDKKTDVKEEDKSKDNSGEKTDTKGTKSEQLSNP

HDAC1 = HDAC1 (Homo sapiens, UniProt Q13547); test: HDAC inhibition, HDAC1; type: biochemical; conditions: up to 100 μM, data not shown
Sequence of HDAC1 (Q13547 whole entry, species assumed): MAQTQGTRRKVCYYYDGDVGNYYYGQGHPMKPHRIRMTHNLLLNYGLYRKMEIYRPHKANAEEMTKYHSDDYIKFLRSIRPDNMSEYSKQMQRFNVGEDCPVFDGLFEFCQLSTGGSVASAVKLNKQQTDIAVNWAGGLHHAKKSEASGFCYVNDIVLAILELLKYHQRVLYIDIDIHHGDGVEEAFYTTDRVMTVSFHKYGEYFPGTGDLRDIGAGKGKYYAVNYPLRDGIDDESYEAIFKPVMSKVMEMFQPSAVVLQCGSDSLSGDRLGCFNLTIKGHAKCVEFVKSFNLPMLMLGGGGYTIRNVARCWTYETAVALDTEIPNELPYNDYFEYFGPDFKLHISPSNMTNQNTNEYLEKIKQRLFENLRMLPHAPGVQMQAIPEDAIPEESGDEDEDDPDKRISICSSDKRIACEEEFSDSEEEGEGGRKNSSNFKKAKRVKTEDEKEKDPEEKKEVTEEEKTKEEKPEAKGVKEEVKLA

HDAC6 = biological target: T1, HDAC6 (Homo sapiens, UniProt Q9UBN7); test: HDAC inhibition, HDAC6; type: biochemical; conditions: up to 100 μM, data not shown
T1 sequence (Q9UBN7 1-1215): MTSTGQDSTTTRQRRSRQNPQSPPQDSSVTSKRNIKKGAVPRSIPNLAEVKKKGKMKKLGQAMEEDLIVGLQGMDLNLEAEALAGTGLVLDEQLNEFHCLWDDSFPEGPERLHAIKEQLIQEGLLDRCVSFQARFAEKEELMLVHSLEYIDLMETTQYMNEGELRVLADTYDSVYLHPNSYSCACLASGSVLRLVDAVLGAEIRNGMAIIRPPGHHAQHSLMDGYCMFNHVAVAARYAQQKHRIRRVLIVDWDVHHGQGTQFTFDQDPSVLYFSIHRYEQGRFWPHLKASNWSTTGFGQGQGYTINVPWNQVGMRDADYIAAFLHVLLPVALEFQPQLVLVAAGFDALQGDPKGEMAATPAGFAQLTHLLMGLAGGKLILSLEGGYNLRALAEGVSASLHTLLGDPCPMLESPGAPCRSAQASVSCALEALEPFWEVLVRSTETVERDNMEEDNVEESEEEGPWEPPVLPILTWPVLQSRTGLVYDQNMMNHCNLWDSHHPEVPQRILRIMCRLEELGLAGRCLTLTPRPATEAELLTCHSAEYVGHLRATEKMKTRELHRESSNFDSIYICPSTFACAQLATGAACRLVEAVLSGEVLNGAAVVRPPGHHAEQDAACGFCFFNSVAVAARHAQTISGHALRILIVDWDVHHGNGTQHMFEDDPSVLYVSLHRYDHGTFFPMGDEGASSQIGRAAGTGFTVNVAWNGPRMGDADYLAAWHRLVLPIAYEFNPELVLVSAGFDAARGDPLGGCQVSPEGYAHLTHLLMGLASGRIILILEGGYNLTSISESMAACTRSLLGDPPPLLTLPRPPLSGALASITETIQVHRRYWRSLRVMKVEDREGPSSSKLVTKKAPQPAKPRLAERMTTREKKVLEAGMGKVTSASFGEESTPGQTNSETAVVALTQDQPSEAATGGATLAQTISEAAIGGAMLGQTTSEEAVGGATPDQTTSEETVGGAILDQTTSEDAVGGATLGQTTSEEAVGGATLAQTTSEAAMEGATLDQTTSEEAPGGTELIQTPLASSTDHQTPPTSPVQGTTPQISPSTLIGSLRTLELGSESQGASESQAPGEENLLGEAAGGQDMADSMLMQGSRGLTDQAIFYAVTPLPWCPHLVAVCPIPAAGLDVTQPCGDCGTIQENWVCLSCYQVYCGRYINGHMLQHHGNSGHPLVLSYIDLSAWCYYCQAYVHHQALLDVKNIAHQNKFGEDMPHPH

[2] = tested on: SKMEL-28 melanoma cell line; test: Hexosaminidase viability assay, SKMEL-28; type: cell-based; conditions: Homo sapiens, SK-MEL-28, read-out: IC50 SKMEL-28, text
In short: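 Cells in 96-well plates grown overnight, then treated 48 h with compound at 0–50 µM. Wells washed with PBS. Hexosaminidase substrate added for 30 min at 37 °C, followed by developer; absorbance read at 405 nm. Percent viability = (treated absorbance/control absorbance) × 100.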

[3] = tested on: melanoma cells with mutated Q61LNRAS and wild-type BRAF (M202 and M207); conditions: up to 10 μM; cited from earlier work

Structure (SMILES): CCC[C@@H]1CNC(=O)C(=O)N1C[C@@H]1CCCN1C[C@H](Cc1ccc(O)cc1)N1C[C@@H](Cc2ccc(O)cc2)N(CC(CC)c2ccccc2)C(=O)C1=O (some centres unmarked) [Compound 2]
inhibition at 100 µM (M14 melanoma cell line; Homo sapiens, M14, read-out: Inhibition % @ 100 μM M14): 14 ± 3% | inhibition at 100 µM [1]: 0%

Structure (SMILES): O=C1NC[C@H](Cc2ccccc2)N(C[C@@H]2CCCN2C[C@@H](CC2CCCCC2)N2C[C@H](Cc3ccc(O)cc3)N(CCc3ccccc3)C(=O)C2=O)C1=O [Compound 2155-14]
cytotoxicity response (M14 cells): no markers for apoptosis and cytotoxicity | effect on cell viability (live cell protease) (M14 cells): no effect on cell viability | time of caspase activity spike (M14 cells): 24 h | HDAC2 inhibition (HDAC2): lack of HDAC inhibition | inhibition of M14 cell viability at highest tested concentration (M14 melanoma cell line; 100 μM): not able to inhibit M14 cell viability fully | HDAC1 inhibition (HDAC1): lack of HDAC inhibition | HDAC6 inhibition (HDAC6): lack of HDAC inhibition

Structure (SMILES): CCC[C@H]1CNC(=O)C(=O)N1C[C@@H]1CCCN1C[C@@H](CC1CCCCC1)N1C[C@H](Cc2ccc(O)cc2)N(CCc2ccccc2)C(=O)C1=O [Compound 2155-17]
selectivity for M14 over A549 cells (M14 melanoma cell line; ratio of IC50): approximately 5 fold | selectivity for M14 over CHO-K1 cells (M14 melanoma cell line; ratio of IC50): more than 10 fold

IC50 [2]: 890 ± 70 nM | HDAC2 inhibition (HDAC2): lack of HDAC inhibition | IC50 (M14 melanoma cell line; Homo sapiens, M14, read-out: IC50 M14, Table 3, mean of three ± SD): 890 ± 70 nM | HDAC1 inhibition (HDAC1): lack of HDAC inhibition | HDAC6 inhibition (HDAC6): lack of HDAC inhibition
Structure (SMILES): O=C1NC[C@H](Cc2ccccc2)N(C[C@@H]2CCCN2C[C@H](Cc2ccccc2)N2C[C@H](Cc3ccc(O)cc3)N(CCC34CC5CC(CC(C5)C3)C4)C(=O)C2=O)C1=O [Compound 2155-18]

Structure (SMILES): C[C@H](CCC(=O)O)C[C@H](C)C[C@H](C)C(=O)/C=C(\O)[C@H](C)C[C@H](C)C/C=C/[C@@H](C)[C@@H](O)[C@@H](C)[C@@H](O)C[C@@H]1CC[C@@](C)([C@H]2CC[C@@](C)([C@@H](C)O)O2)O1 [ionomycin]
cytotoxicity response (M14 cells): strong cytotoxicity response | effect on cell viability (live cell protease) (M14 cells): dose-dependent loss of viability | time of caspase activity spike (M14 cells): did not induce a spike in caspase activity

Structure (SMILES): Cc1[nH]c2ccccc2c1CCNCc1ccc(/C=C/C(=O)NO)cc1 [panobinostat]
cytotoxicity response (M14 cells): no effect | effect on cell viability (live cell protease) (M14 cells): no effect | time of caspase activity spike (M14 cells): 24 to 48 h

Structure (SMILES): CC(C)(C)c1ccc(C(O)CCCN2CCC(C(O)(c3ccccc3)c3ccccc3)CC2)cc1 (centres unmarked) [terfenadine]
cytotoxicity response (M14 cells): cytotoxicity spike | effect on cell viability (live cell protease) (M14 cells): early loss of cell viability | time of caspase activity spike (M14 cells): 4 to 24 h

Structure (SMILES): CCCS(=O)(=O)Nc1ccc(F)c(C(=O)c2c[nH]c3ncc(-c4ccc(Cl)cc4)cc23)c1F [vemurafenib]
activity against M202 and M207 melanoma cells [3]: inactive
